High-throughput results: PubChem, Sanford-Burnham Center for Chemical Genomics
Only some compounds are listed: those with a hit (about 0.72% of all), similar ones and a draw of the others.
bIAP activator – intestinal alkaline phosphatase (bovine) activation | purified bovine IAP, CDP-star luminescence, 30 min; active compounds read high; fold of DMSO-control signal, blank-subtracted | activation factor at 20 µM | 200,000 tested, 0.17% active;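 active = activation factor of 2 or more at 20 µM, a signal rise over negative controls twice the positive control's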
mIAP inh – blocks mouse intestinal alkaline phosphatase; purified mouse IAP, CDP-Star luminescence, 30 min; inhibition, % at 10 µM; 330,000 tested, 0.2% active; AID 2806;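 active = inhibition of at least 40% at 10 µM in the primary screen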
hIAP activ – human IAP activation; P09923; purified human IAP, CDP-Star luminescence, 30 min; active compounds read high; 1 = vehicle-only enzyme, 0 = enzyme-free background; activation factor at 10 µM; 330,000 tested, 0.16% active; AID 2524;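 active = activation factor of the enzyme at least 2-fold when tested at 20 µM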
Target sequence (P09923 whole entry, looked up): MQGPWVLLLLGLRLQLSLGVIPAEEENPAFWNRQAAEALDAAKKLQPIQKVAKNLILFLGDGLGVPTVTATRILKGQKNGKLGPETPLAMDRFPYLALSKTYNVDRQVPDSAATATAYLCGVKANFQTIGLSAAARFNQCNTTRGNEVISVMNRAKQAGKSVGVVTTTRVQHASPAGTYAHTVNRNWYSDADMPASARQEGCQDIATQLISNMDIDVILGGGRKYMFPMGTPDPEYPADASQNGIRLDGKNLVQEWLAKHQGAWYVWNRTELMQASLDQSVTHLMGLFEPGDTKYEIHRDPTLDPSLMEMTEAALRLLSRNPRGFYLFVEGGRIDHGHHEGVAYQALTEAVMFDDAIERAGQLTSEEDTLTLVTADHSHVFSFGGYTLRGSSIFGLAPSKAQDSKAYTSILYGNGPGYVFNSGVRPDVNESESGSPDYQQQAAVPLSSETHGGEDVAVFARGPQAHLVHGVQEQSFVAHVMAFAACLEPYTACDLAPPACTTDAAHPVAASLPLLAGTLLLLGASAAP
hIAP block – human IAP inhibition; P09923; purified IAP, CDP-Star luminescence, 30 min; inhibition, % at 10 µM; 330,000 tested, 0.12% active;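 active = inhibition reaching a set limit with compound at 10 µM in the primary screen, cut at about 35% in these data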
bIAP inhibitor – blocks bovine intestinal alkaline phosphatase activity; AID 1019; purified bovine IAP, CDP-star luminescence, 30 min; 190,000 tested, under 10 active; inhibition, % at 20 µM;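 active = over 50% inhibition of intestinal alkaline phosphatase at 20 µM in the single-dose screen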
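System: purified bovine intestinal alkaline phosphatase (IAP) enzyme; Input: IAP diluted 1/65,000,000 in the well; Measured by: CDP-star luminescence signal; Compound dosing: 20 µM single dose; Incubation: 30 min reaction at room temperature.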
mIAP activ – increases mouse intestinal alkaline phosphatase activity | muIAP, CDP-Star luminescence, 30 min; active compounds read high; 1 = vehicle-only enzyme signal, 0 = enzyme-free wells | activation factor at 10 µM | 330,000 tested, 0.24% active;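 active = activation factor of at least 2 at 20 µM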
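Assay system: mouse IAP enzyme; reagent: chemiluminescent substrate CDP-Star; dosing: test compounds delivered from DMSO solution; schedule: 30 min at room temperature; measured by: luminescence from enzymatic CDP-Star hydrolysis; controls: DMSO-only wells and no-enzyme negative control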
hIAP act confirm – human IAP activation confirmation; AID 434926; activation (%Activity, negative = activation), % at 8.3 µM; 880 tested, 10% active; shares compounds with hIAP activ; purified IAP, CDP-Star luminescence, 30 min; active compounds read low;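 active = at least twofold enzyme activation in any of six single-dose repeats, which the averaged readout prints as negative percent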
mIAP inh conf – mouse IAP inhibition confirmation; shares compounds with mIAP inh; purified mouse IAP, CDP-Star luminescence, 30 min; inhibition, % at 10 µM; 11,000 tested, 4.7% active; AID 434971;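 active = inhibition of at least 40% at 10 µM in either of the two replicates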
A number is an active result; – = inactive; · = not tested or not shown.

SMILES	bIAP activator	mIAP inh	hIAP activ	hIAP block	bIAP inhibitor	mIAP activ	hIAP act confirm	mIAP inh conf
CC(C)Cc1nc2ccccc2[nH]1	·	–	–	–	·	–	·	·
O=C(c1ccc(O)c(Cl)c1)N1CCN(S(=O)(=O)c2ccccc2)CC1	·	–	–	–	·	–	·	·
CC1Cc2ccccc2N1C(=O)CSc1nncs1 (stereo unspecified)	·	–	–	–	·	–	·	·
CC(=O)Nc1cccc(C(=O)OCC(=O)Nc2ccc(Cl)cn2)c1	·	–	–	–	·	–	·	·
O=C(CCCc1ccccc1)Nc1ccnn1C1CCN(Cc2ccc(Cl)cc2)CC1	·	–	2.95	–	·	2.5	–	–
COC(=O)CCC(=O)Nc1ccc(Cl)c(Cl)c1	–	–	–	–	–	–	·	·
Nc1c(C(=O)N/N=C/c2cccnc2)oc2nc(-c3ccccc3)cc(-c3ccco3)c12	·	–	–	–	·	–	·	·
Cc1[nH]nc(-c2ccc(O)cc2O)c1Oc1ccccc1	–	–	2.1	–	–	–	–	·
O=C1CC(=O)N(Cc2cccs2)C(=O)N1	–	–	–	–	–	–	·	·
COCCCNC(=O)C[C@H]1C[C@H](C(=O)N(C(C)C)C(C)C)[C@@]2(C)c3[nH]c4cc(-c5ccco5)ccc4c3CCN2C1=O	·	–	·	·	·	–	·	·
O=C(/C=C/c1cccs1)NC(=S)NNC(=O)c1ccccc1O	–	–	2.4	–	–	–	–	·
CCn1nc(C)c(CN2CCC(C(=O)Nc3cccc(-c4cccc(F)c4)c3)CC2)c1C	·	–	6.14	–	·	4.87	–	–
CC(=O)Nc1ccc(S(=O)(=O)N(C)CCOCc2ccccc2)cc1	–	–	–	38	–	–	–	·
N#C/C(=C\c1ccc(O)c(O)c1)C(=O)c1ccc(O)c(O)c1	·	86.6	–	37.4	·	–	–	86.5
O=C(COc1ccccc1C(=O)N/N=C\c1ccc(O)c(O)c1)N/N=C/c1ccc(O)c(O)c1	–	72.7	–	57.6	–	–	–	81.9
COc1cc(OC)c(OC)cc1/C=N/n1c(-c2n[nH]c3c2CCC3)n[nH]c1=S	·	–	2.1	–	·	–	–	·
C[C@H](NC(=O)c1[nH]cnc1C(=O)Nc1ccc(Cl)cc1)c1ccccc1	·	–	–	–	·	–	·	·
COc1ccc(CN2C3CCCC2CC(NC(=O)Nc2ccccc2)C3)cc1 (stereo unspecified)	–	–	–	–	–	5.26	·	–
CN=c1scc(-c2ccco2)n1/N=C/c1ccc(O)c(O)c1	–	54.8	–	35.4	–	–	–	62.8
Cc1nn(Cc2ccc(Cl)cc2Cl)c(C)c1NC(=O)c1sc2ccccc2c1Cl	–	–	–	–	–	–	·	·
CCc1ccc(N/C(N)=N/c2nc(CSc3ncccn3)cc(=O)[nH]2)cc1	–	–	2.03	–	–	–	–	·
Cc1ccccc1C(=O)Nc1ccc(S(=O)(=O)N2CCOCC2)cc1	·	–	–	–	·	–	·	·
COc1cc(/C=C/C(O)=C/C(=O)/C=C/c2ccc(O)cc2)ccc1O	·	52.6	–	35.4	·	–	–	47.5
CCOC(=O)c1ccc(Oc2cn[nH]c2-c2ccc(OCC(=O)NN)cc2O)cc1	·	–	2.4	–	·	–	–	·
CC(C)Cc1ccc(CN2CCC(n3nccc3NC(=O)C3CCCC3)CC2)cc1	·	–	3.32	–	·	2.43	–	–
SMILES	bIAP activator	mIAP inh	hIAP activ	hIAP block	bIAP inhibitor	mIAP activ	hIAP act confirm	mIAP inh conf
CC(=O)c1ccc(S(=O)(=O)NC2CC(=O)N(c3ccc(Cl)cc3)C2)cc1 (stereo unspecified)	·	–	–	–	·	–	·	·
O=C(Nc1ccc(Cl)cc1)C1CC(=O)n2c(nc3ccccc32)N1 (stereo unspecified)	–	–	2.04	–	–	2.69	–	–
COc1ccc([C@H]2CC(=O)C=C(c3cccc4c3Oc3ccccc3S4)C2)cc1OC	·	–	–	–	·	–	·	·
CC(C)n1cc(CN2CCC(C(=O)Nc3cccc(-c4cccc(Cl)c4)c3)CC2)cn1	·	–	8.78	–	·	5.95	-96.7	–
O=C(NN1C(=O)/C(=C/c2ccc(O)c(O)c2)SC1=S)c1ccccc1	·	44.5	–	69.2	·	–	–	77.7
CC(=O)/C(C#N)=C1\NC(=O)C(Cc2ccc(C)c(C)c2)S1 (stereo unspecified)	–	–	–	–	–	–	·	·
CCOc1ccc(NC(=O)Nc2cc(OCC(F)(F)F)cc(OCC(F)(F)F)c2)cc1	–	–	–	–	–	3.04	·	–
O=C(Nc1ccc([N+](=O)[O-])cc1Cl)c1cc(Cl)ccc1O	·	–	–	–	·	–	·	·
CCOC(=O)C1Nc2ccc(C(=O)O)cc2C2C=CCC12 (stereo unspecified)	·	–	–	–	·	–	·	·
CN1CCS/C1=C\C=C1/SC(=S)N(CC(=O)O)C1=O	–	·	·	·	·	·	·	·
O=C(COc1ccccc1Cl)N1CCN(c2ccc([N+](=O)[O-])c(N3CCCCC3)c2)CC1	–	–	2.06	–	–	–	-60.9	·
COc1ccc(O)c(/C=N/n2c(-c3ccco3)csc2=Nc2cccnc2)c1	–	–	–	–	–	–	·	·
COc1cc(CN2CCc3ccc(NC(=O)CCc4ccccc4OC)cc3C2)ccc1O	·	–	–	36	·	–	–	·
COc1ccc(CC(C)N2CCN(c3cccc(C(F)(F)F)c3)CC2)cc1OC (stereo unspecified)	–	–	–	–	–	–	·	·
C/C(=N\Nc1cccc2cccnc12)c1ccccc1O	–	–	–	–	–	–	·	·
CN(C)c1ccc(CN(Cc2ccco2)C(=O)c2ccco2)cc1	·	–	–	–	·	–	·	·
Cc1ccc(CNC(=S)NC2CCC(C(C)(C)C)CC2)cc1 (stereo unspecified)	·	–	2.07	–	·	4.55	–	–
CCN(c1ccccc1)S(=O)(=O)c1ccc(OC)c(NC(=O)c2c(C)noc2C)c1	·	–	–	–	·	–	·	·
Cc1cccc(NC(=O)NCC2CCN(c3ccc(S(=O)(=O)N4CCOCC4)cc3)CC2)c1	·	–	2.08	–	·	3.51	–	–
CC(C)(OC(=O)c1cccs1)c1cc2ccccc2c(=O)o1	·	–	–	–	·	–	·	·
COc1cc(NC(=O)NCC2CCN(Cc3ccccc3C)CC2)cc(OC)c1OC	·	–	2.41	–	·	3.53	–	–
Cc1ccc(C)c(CN2CCC(n3nccc3NC(=O)CCCc3ccccc3)CC2)c1	·	–	2.64	–	·	2.38	–	–
CCOc1cccc(CN2CCC(n3nccc3NC(=O)CCCc3ccccc3)CC2)c1	·	–	3.46	–	·	2.38	–	–
CCC(C)c1ccc(C(C)NC(=S)NC2CCCCC2)cc1 (stereo unspecified)	·	–	3.56	–	·	4.7	–	·
O=C(CCCSc1ccccc1)Nc1nc(-c2ccco2)c(-c2ccco2)s1	–	·	·	·	–	·	·	·
